# Reference: ChEMBL document CHEMBL3351270, “Curcumolide, a unique sesquiterpenoid with anti-inflammatory properties from Curcuma wenyujin” (Bioorg Med Chem Lett, 2015)
# Active and inactive are the calls of the source. No cut-off for these calls is given here.
# Assays:
# RAW264.7 [1] = assay: Cytotoxicity against mouse RAW264.7 cells assessed as cell viability at 0.01 to 100 uM after 24 hrs by MTT assay; assay type: cell-based; conditions: raw264.7, 24 h
# Procedure, shortened: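 Viability of RAW 264.7 cells measured by MTT after 24 h exposure to compound at 0.01–100 µM.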
# RAW264.7 [2] = assay: Antiinflammatory activity in mouse RAW264.7 cells assessed as inhibition of LPS-induced increase in TNF-alpha level incubated for 2 hrs prior to LPS challenge measured after 22 hrs by ELISA; assay type: functional, cell-based
# Procedure, shortened: (§1)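 RAW 264.7 macrophages pretreated 2 h with compound (0–20 µM) or 10 µM hydrocortisone as positive control, then exposed to LPS for a further 22 h. TNF-α, IL-1β and IL-6 in culture medium determined by ELISA. Means ± SEM from four independent experiments.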
# RAW264.7 [3] = assay: Antiinflammatory activity in mouse RAW264.7 cells assessed as inhibition of LPS-induced increase in IL-6 level incubated for 2 hrs prior to LPS challenge measured after 22 hrs by ELISA; assay type: functional, cell-based; procedure, shortened: as §1
# RAW264.7 [4] = assay: Antiinflammatory activity in mouse RAW264.7 cells assessed as inhibition of LPS-induced increase in IL-1beta level incubated for 2 hrs prior to LPS challenge measured after 22 hrs by ELISA; assay type: functional, cell-based; procedure, shortened: as §1
# RAW264.7 [5] = assay: Antiinflammatory activity in mouse RAW264.7 cells assessed as inhibition of LPS-induced increase in TNF-alpha level at 10 uM incubated for 2 hrs prior to LPS challenge measured after 22 hrs by ELISA relative to control; assay type: functional; procedure, shortened: as §1
# RAW264.7 [6] = assay: Antiinflammatory activity in mouse RAW264.7 cells assessed as inhibition of LPS-induced increase in IL-6 level at 10 uM incubated for 2 hrs prior to LPS challenge measured after 22 hrs by ELISA relative to control; assay type: functional; procedure, shortened: as §1
# RAW264.7 [7] = assay: Antiinflammatory activity in mouse RAW264.7 cells assessed as inhibition of LPS-induced increase in IL-1beta level at 10 uM incubated for 2 hrs prior to LPS challenge measured after 22 hrs by ELISA relative to control; assay type: functional; procedure, shortened: as §1
# RAW264.7 [8] = assay: Antiinflammatory activity in mouse RAW264.7 cells assessed as inhibition of LPS-induced increase in TNF-alpha level at 20 uM incubated for 2 hrs prior to LPS challenge measured after 22 hrs by ELISA relative to control; assay type: functional; procedure, shortened: as §1
# RAW264.7 [9] = assay: Antiinflammatory activity in mouse RAW264.7 cells assessed as inhibition of LPS-induced increase in IL-6 level at 20 uM incubated for 2 hrs prior to LPS challenge measured after 22 hrs by ELISA relative to control; assay type: functional; procedure, shortened: as §1
# RAW264.7 [10] = assay: Antiinflammatory activity in mouse RAW264.7 cells assessed as inhibition of LPS-induced increase in IL-1beta level at 20 uM incubated for 2 hrs prior to LPS challenge measured after 22 hrs by ELISA relative to control; assay type: functional; procedure, shortened: as §1
# RAW264.7 [11] = assay: Antiinflammatory activity in mouse RAW264.7 cells assessed as inhibition of LPS-induced nitric oxide production incubated for 2 hrs prior to LPS challenge measured after 22 hrs relative to vehicle-treated control; assay type: functional, cell-based
# Procedure, shortened: (§2)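 Cells treated 2 h with compound (0–20 µM) or 10 µM hydrocortisone, followed by LPS for a further 22 h. NO production estimated as nitrite in culture medium by Griess reaction. Inhibition expressed as blocked ratio. Means ± SEM, four independent experiments.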
# RAW264.7 [12] = assay: Antiinflammatory activity in mouse RAW264.7 cells assessed as inhibition of LPS-induced nitric oxide production at 2 uM incubated for 2 hrs prior to LPS challenge measured after 22 hrs relative to vehicle-treated control; assay type: functional; procedure, shortened: as §2
# RAW264.7 [13] = assay: Antiinflammatory activity in mouse RAW264.7 cells assessed as inhibition of LPS-induced nitric oxide production at 10 uM incubated for 2 hrs prior to LPS challenge measured after 22 hrs relative to vehicle-treated control; assay type: functional; procedure, shortened: as §2
# RAW264.7 [14] = assay: Antiinflammatory activity in mouse RAW264.7 cells assessed as inhibition of LPS-induced nitric oxide production at 20 uM incubated for 2 hrs prior to LPS challenge measured after 22 hrs relative to vehicle-treated control; assay type: functional; procedure, shortened: as §2
# RAW264.7 [15] = assay: Antiinflammatory activity in mouse RAW264.7 cells assessed as inhibition of LPS-induced ROS generation incubated for 2 hrs prior to LPS challenge measured after 22 hrs by spectrophotometry relative to vehicle-treated control; assay type: functional, cell-based
# Procedure, shortened: (§3)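 Compound (0–20 µM) applied to RAW 264.7 cells for 2 h, then LPS added for a further 22 h. Cells harvested, loaded with 10 µM DCFH-DA for 20 min, washed twice with cold PBS. Intracellular ROS read as arbitrary fluorescence units. Means ± SEM, four independent experiments.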
# RAW264.7 [16] = assay: Antiinflammatory activity in mouse RAW264.7 cells assessed as inhibition of LPS-induced ROS generation at 10 uM incubated for 2 hrs prior to LPS challenge measured after 22 hrs by spectrophotometry relative to vehicle-treated control; assay type: functional; procedure, shortened: as §3
# RAW264.7 [17] = assay: Antiinflammatory activity in mouse RAW264.7 cells assessed as inhibition of LPS-induced ROS generation at 20 uM incubated for 2 hrs prior to LPS challenge measured after 22 hrs by spectrophotometry relative to vehicle-treated control; assay type: functional; procedure, shortened: as §3
# [18] = target: Transcription factor p65 (Mus musculus) (UniProt Q04207); assay: Antiinflammatory activity in mouse RAW264.7 cells assessed as inhibition of LPS-induced NF-kappaB p65 subunit nuclear translocation at 20 uM incubated for 1 hr prior to LPS challenge measured after 30 mins by immunofluorescence assay relative to vehicle-treated control; assay type: cell-based
# Procedure, shortened: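 Immunofluorescence: RAW 264.7 cells pretreated with 20 µM compound for 1 h, then LPS for 30 min. p65 subunit localization (cytoplasm vs nucleus) imaged by fluorescence microscopy.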
# [19] = target: Transcription factor p65 (Mus musculus) (UniProt Q04207); assay: Antiinflammatory activity in mouse RAW264.7 cells assessed as inhibition of LPS-induced DNA binding activity of NF-kappaB p65 incubated for 1 hr prior to LPS challenge measured after 30 mins by ELISA relative to vehicle-treated control; assay type: cell-based
# Procedure, shortened: (§4)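 RAW264.7 cells preincubated with compound (0–20 µM) for 1 h, then stimulated with LPS for 30 min. NF-κB p65 DNA-binding activity quantified by ELISA-based TransAM p65 transcription factor kit. Means ± SEM of three independent experiments. LPS given at 0.5 µg/mL.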
# [20] = target: Transcription factor p65 (Mus musculus) (UniProt Q04207); assay: Antiinflammatory activity in mouse RAW264.7 cells assessed as inhibition of LPS-induced DNA binding activity of NF-kappaB p65 at 2 uM incubated for 1 hr prior to LPS challenge measured after 30 mins by ELISA relative to vehicle-treated control; assay type: cell-based; procedure, shortened: as §4
# [21] = target: Transcription factor p65 (Mus musculus) (UniProt Q04207); assay: Antiinflammatory activity in mouse RAW264.7 cells assessed as inhibition of LPS-induced DNA binding activity of NF-kappaB p65 at 10 uM incubated for 1 hr prior to LPS challenge measured after 30 mins by ELISA relative to vehicle-treated control; assay type: cell-based; procedure, shortened: as §4
# [22] = target: Transcription factor p65 (Mus musculus) (UniProt Q04207); assay: Antiinflammatory activity in mouse RAW264.7 cells assessed as inhibition of LPS-induced DNA binding activity of NF-kappaB p65 at 20 uM incubated for 1 hr prior to LPS challenge measured after 30 mins by ELISA relative to vehicle-treated control; assay type: cell-based; procedure, shortened: as §4
# Sequence of Transcription factor p65 (Mus musculus) (Q04207 whole entry): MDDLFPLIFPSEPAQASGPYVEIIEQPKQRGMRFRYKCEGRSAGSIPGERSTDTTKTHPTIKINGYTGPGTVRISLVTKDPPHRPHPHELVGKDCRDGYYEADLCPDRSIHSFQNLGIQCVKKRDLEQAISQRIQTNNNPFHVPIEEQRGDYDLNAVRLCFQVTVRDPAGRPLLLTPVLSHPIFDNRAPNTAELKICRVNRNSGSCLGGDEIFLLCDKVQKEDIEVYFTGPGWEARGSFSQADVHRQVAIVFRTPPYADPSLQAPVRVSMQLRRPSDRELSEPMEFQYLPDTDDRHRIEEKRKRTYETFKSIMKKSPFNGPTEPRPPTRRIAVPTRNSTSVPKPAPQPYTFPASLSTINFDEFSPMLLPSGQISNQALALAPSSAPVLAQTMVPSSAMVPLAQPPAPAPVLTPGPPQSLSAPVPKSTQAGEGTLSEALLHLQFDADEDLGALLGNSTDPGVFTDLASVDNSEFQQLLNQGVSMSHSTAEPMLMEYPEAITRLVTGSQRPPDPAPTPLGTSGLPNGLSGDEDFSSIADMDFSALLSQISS
smiles,measurement,setting,value
CC1=C[C@]2(C(C)(C)O)C[C@]3(OC2=O)[C@@H](C)CC[C@@H]13,Activity,RAW264.7 [1],Non-toxic
same,inhibition,RAW264.7 [2],Dose-dependent effect
same,inhibition,RAW264.7 [3],Dose-dependent effect
same,inhibition,RAW264.7 [4],Dose-dependent effect
same,inhibition at 10 µM,RAW264.7 [5],37.6%
same,inhibition at 10 µM,RAW264.7 [6],37.3%
same,inhibition at 10 µM,RAW264.7 [7],27.9%
same,inhibition at 20 µM,RAW264.7 [8],55.4%
same,inhibition at 20 µM,RAW264.7 [9],78.3%
same,inhibition at 20 µM,RAW264.7 [10],68%
same,inhibition,RAW264.7 [11],Dose-dependent effect
same,inhibition at 2 µM,RAW264.7 [12],25.1%
same,inhibition at 10 µM,RAW264.7 [13],53.9%
same,inhibition at 20 µM,RAW264.7 [14],71%
same,inhibition,RAW264.7 [15],Dose-dependent effect
same,inhibition at 10 µM,RAW264.7 [16],57.9%
same,inhibition at 20 µM,RAW264.7 [17],82.3%
same,inhibition,[18],Active
same,inhibition,[19],Dose-dependent effect
same,inhibition,[20],36.5%
same,inhibition,[21],51.3%
same,inhibition,[22],68%
C[C@]12CCC(=O)C=C1CC[C@@H]1[C@@H]2[C@@H](O)C[C@@]2(C)[C@H]1CC[C@]2(O)C(=O)CO,inhibition,RAW264.7 [5],Active
same,inhibition,RAW264.7 [6],Active
same,inhibition,RAW264.7 [7],Active
same,inhibition,RAW264.7 [13],Active
